DNMT1 inh: DNMT1 (human) enzyme inhibition. 0.83% of 360,000 active. inhibition (reported as % activation of signal), % at 10 µM. DNMT1 molecular beacon, Hinp1I cleavage, fluorescence. AID 588458; in the data active = inhibition above about 50%
CFTR F508del cor: correctors of CFTR F508del function in bronchial epithelial cells; activity (quench increase), % at 7.58 µM; 0.36% of 350,000 active; CFBE cells, YFP halide quenching; stimulated with forskolin plus potentiator P3; % fluorescence drop versus neutral controls;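 active = mean added fluorescence quench of at least 8% versus neutral control, with both replicates also reaching 8%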;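 also: cells transiently co-express mutant CFTR-F508del with the halide-sensitive YFP; corrector assay measuring rescue of mutant channel to the surface after 24 h compound exposure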
LMPTP inh: LMPTP (human) inhibition; AID 651560; 0.22% of 360,000 active; recombinant LMPTP-A, OMFP fluorogenic substrate, fluorescence intensity; inhibition, % at 20 µM; P24666;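 active = compounds that cut the enzyme signal by at least half of the control window in the single-dose screen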;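 also: plate controls were DMSO wells with enzyme plus substrate for no effect and substrate without enzyme for full effect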
Target sequence (P24666 whole entry, looked up): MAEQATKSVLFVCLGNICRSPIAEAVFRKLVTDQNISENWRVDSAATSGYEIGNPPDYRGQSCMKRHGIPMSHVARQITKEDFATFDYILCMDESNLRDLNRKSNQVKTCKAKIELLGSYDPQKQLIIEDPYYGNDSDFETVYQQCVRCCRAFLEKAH
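Test system – LMPTP-A enzyme · Amount – LMPTP-A at 0.625 nM final in the reaction · Buffer or medium – Bis-Tris pH 6.0, DTT, detergent · Reagent – OMFP 400 µM · Doses – single 20 µM dose · Schedule – reaction 50 min, room temperature, dark · Detection – fluorescence intensity of OMFP turnover product · Evaluation – percent inhibition versus substrate-only and uninhibited controls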
SUMO1 PPI mod: modulators of human SUMO1-mediated protein-protein interactions; AID 602429; inhibition, % at 20 µM; 0.33% of 360,000 active; P63165; SUMO1 binding to a labelled peptide, TR-FRET, 1 h; in the data active = inhibition above about 37%
Target sequence (P63165 whole entry, looked up): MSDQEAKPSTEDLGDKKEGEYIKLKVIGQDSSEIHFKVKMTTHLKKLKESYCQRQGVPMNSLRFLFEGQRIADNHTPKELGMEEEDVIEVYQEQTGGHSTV
Scp-1 inhibitor: Scp-1 (human) phosphatase inhibition | Q9GZU7 | Recombinant Scp1, phosphopeptide, malachite green phosphate absorbance | inhibition, % at 20 µM | 0.88% of 340,000 active | AID 493091;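 active = inhibition above about 50% at 20 µM, limit read from the data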;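 also: plate controls were DMSO wells with enzyme for no effect and wells lacking enzyme for full effect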
Target sequence (Q9GZU7 76-261 limits assumed): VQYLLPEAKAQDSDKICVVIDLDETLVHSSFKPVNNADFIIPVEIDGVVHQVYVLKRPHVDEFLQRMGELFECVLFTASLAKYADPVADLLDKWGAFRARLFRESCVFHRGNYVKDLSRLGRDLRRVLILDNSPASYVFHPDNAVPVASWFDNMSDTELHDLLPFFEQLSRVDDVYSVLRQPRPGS
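Test system: SCP-1 phosphatase catalytic domain, residues 76-261; measured by: colorimetric phosphate reagent with accelerator and stabiliser, absorbance at 630 nm; timing: enzyme reaction 45 min at room temperature, colour 5 min, stabilisation 30 min; also added: Phosphorylated 17-residue peptide substrate; compound dosing: one concentration, 20 µM, with 1.0% DMSO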
STEP inh: blocks human striatal-enriched tyrosine phosphatase | 0.25% of 360,000 active | inhibition, % at 20 µM | P54829 | recombinant STEP, OMFP fluorogenic substrate, fluorescence;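 active = inhibition at 20 µM, scaled per plate between control wells, above about 37%, limit read from the data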;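 also: 0% = DMSO with enzyme and substrate and 100% = substrate only without enzyme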
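Measure: Control-normalized % inhibition with plate pattern correction | Test system: STEP phosphatase, cell-free reaction | Medium: pH 6.0 Bis-Tris with DTT and Tween 20 | Technique: Fluorescence, 480/540 nm | Times: Reaction 20 min, ambient temperature | Doses: Single compound dose of 20 µM, 1% DMSO final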
Beacon interf DR: beacon fluorescence artifact, dose response counter-screen; shares compounds with DNMT1 inh; molecular beacon fluorescence, spectral interference counter-screen; IC50, µM; 200 tested, under 10 active; AID 602382; call rule not given here
DNMT1 inh conf: confirmation of human DNMT1 inhibitors; 8% of 2,300 active; shares compounds with DNMT1 inh; inhibition, % at 10 µM; DNMT1 molecular beacon HinP1I cleavage, fluorescence;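 active = average inhibition of at least 30% in the single-concentration confirmation test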
Beacon interf: shows spectral interference in the DNMT1 beacon assay; 1% of 2,300 active; AID 602387; DNMT1 molecular beacon spectral interference counterscreen, fluorescence 485/520; activation (fluorescence interference), % at 10 µM; shares compounds with DNMT1 inh;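 active = activation of at least 30% at 10 µM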;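 also: DNMT1 catalytic domain with a HinP1I cleavage step and a FAM/dabcyl DNA beacon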
Starred values were filed as active, the others as inactive; / = no result shown. Sampled rows, rich in hits. Any-hit rate of the full collection: about 1.6%.

SMILES	DNMT1 inh	CFTR F508del cor	LMPTP inh	SUMO1 PPI mod	Scp-1 inhibitor	STEP inh	DNMT1 inh conf	Beacon interf	others
CCC(=O)Nc1ccc2c(c1)OC[C@@H](C)N(Cc1ccccc1)C[C@@H](C)[C@H](OC)CN(C)C2=O	/	-1	/	/	/	/	/	/
C[C@@H]1CN([C@@H](C)CO)C(=O)c2cc(NC(=O)CCCCCC(=O)Nc3ccccc3N)ccc2O[C@@H]1CN(C)C(=O)Nc1ccc2c(c1)OCO2	/	0	/	/	/	/	/	/
Cc1ccc(S(=O)(=O)NCCC(=O)NC2CCCCC2C)cc1 (stereo not drawn)	0	-4	-1	0	-7	3	/	/
CN(C)CCOc1nc(-c2ccccc2)nc2c1oc1ccccc12	65*	/	-5	0	3	-6	57*	2	Beacon interf DR=>99
COc1ccc(-c2nnc(SCC(=O)NCc3ccco3)o2)cc1	2	/	0	-1	-4	0	/	/
CN(C)c1nc(N2CCOCC2)nc(N(c2ccccc2)c2ccccc2)n1	-1	/	-2	6	-2	-5	/	/
Cc1ccc(C)c(N(Cc2cc3ccc(C)cc3[nH]c2=O)C(=O)c2ccco2)c1	142*	-2	0	2	-4	1	3	2
COc1ccc(CC(=O)Nc2nnc(CC(C)C)s2)cc1S(=O)(=O)N1CCOCC1	1	0	1	-1	-4	4	/	/
O=C(Nc1cccc(Cl)c1)c1nc[nH]c1C(=O)NCCCCNC(=O)c1[nH]cnc1C(=O)Nc1cccc(Cl)c1	53*	-1	-1	-6	-8	0	5	2
COC(=O)c1sccc1NC(=O)c1cc(-c2cccc(C)c2)nc2ccccc12	50*	/	1	-2	7	-5	0	-12
O=C(O)CCCCCN1C(=O)/C(=C/c2cn(-c3ccccc3)nc2-c2cccs2)SC1=S	83*	6	2	59*	39	1	46*	-1	Beacon interf DR=81*
COc1cc(C(=O)c2nccc3cc(OC)c(OC)cc23)c([N+](=O)[O-])cc1OC	58*	2	3	9	-7	3	0	-2
COCOc1cccc(CN2CCC2(C)C(=O)Nc2ccc(C)cc2)c1 (stereo not drawn)	3	0	-1	3	/	1	/	/
COc1ccccc1NC(=O)c1ccc(NC(=O)c2nc3nccc(C)n3n2)cc1	-2	-3	0	3	-8	-1	/	/
O=C(NCSc1ccnc(SCNC(=O)c2ccc(F)cc2)n1)c1ccc(F)cc1	52*	/	0	2	38	6	3	-6
CCn1c(C)[n+](CCOC(C)=O)c2cc(Cl)c(Cl)cc21	1	1	-2	3	-1	1	/	/
N#Cc1cnn(Cc2ccc(Cl)cc2)c1N	10	/	0	0	2	-1	/	/
O=[N+]([O-])c1cccc(/C=C/c2nc(C=Nc3ccc4ccccc4c3)c(O)o2)c1	53*	/	9	0	1	-1	0	-4
Cc1noc(C)c1NC(=O)Nc1ccc2c(c1)C(=O)N([C@H](C)CO)C[C@@H](C)[C@@H](CN(C)Cc1ccc(C(=O)O)cc1)OCCCC[C@@H](C)O2	/	0	/	/	/	/	/	/
Cc1ccc(/C=N/Nc2nnc(Cl)c3ccccc23)cc1	-3	4	-1	-9	2	-2	/	/
CCn1c2ccccc2c2cc(NC(=O)c3coc(=O)c(Br)c3)ccc21	51*	-9	4	-2	/	-7	16	8
COc1ccc(Cc2c(-c3ccco3)nc3ccc(Cl)cn23)c(C)c1	84*	-6	8	4	/	2	3	0
Cc1ccc(NC(=O)c2noc3c2CCC3)cc1C	95*	2	9	8	78*	12	9	-2
COc1ccccc1-c1ccc2c(c1)[C@H]1[C@H](CCN1S(=O)(=O)c1ccccc1F)[C@H](CO)N2	/	2	/	/	/	/	/	/
Cc1ccc(Sc2ccc(/C=C3/C(=O)NN(c4ccccc4)C3=O)o2)cc1	65*	-1	4	-22	3	8	13	3
SMILES	DNMT1 inh	CFTR F508del cor	LMPTP inh	SUMO1 PPI mod	Scp-1 inhibitor	STEP inh	DNMT1 inh conf	Beacon interf	others
COc1ccc(-c2noc(CCCCC(=O)N3CCN(c4cc(C)ccc4C)CC3)n2)cc1	-7	2	8	3	9	1	/	/
CC1=C/C(=C\c2ccc(Br)o2)C(=O)O1	106*	/	11	6	82*	24	46*	-2	Beacon interf DR=>99
COC(=O)c1[nH]c2c(c1C)C(=O)CC(c1ccc(OC)c(OC)c1)C2 (stereo not drawn)	0	1	-6	0	-10	-1	/	/
CC(c1ccccc1)N1C(=O)c2cccnc2C1=O (stereo not drawn)	1	1	-3	-10	-5	-1	/	/
COC(=O)c1sccc1NC(=O)CSc1ccccc1NC(=O)CNC(C)C	-6	1	1	-3	-4	-1	/	/
O=C1NN(c2ccccc2)C(=O)/C1=C/c1ccc(Sc2ccc(Cl)cc2)o1	88*	-4	5	21	9	2	19	7
COc1ccc2nc(N3CCCC3)[nH]c2c1	88*	/	-1	-1	-8	1	6	2
CCOC1=C/C(=C/c2c(N)n3nc(CC(=O)N4CCCCC4)sc3nc2=O)C=CC1=O	7	0	1	-18	-4	1	/	/
O=c1[nH]nnc2c1sc1nc(N3CCOCC3)c3c(c12)CCCC3	95*	-5	-14	-1	-2	0	7	10
O=C(c1ccc(Cl)cc1)N1CCC2CC1c1cc(-c3ccccc3)ccc12 (stereo not drawn)	-4	1	7	4	-12	3	/	/
O=C(Nc1ccccc1)C1CCCN1C(=O)NCc1ccccc1 (stereo not drawn)	1	-1	1	4	-6	-4	/	/
CNC[C@@H]1OCCCC[C@@H](C)Oc2ccc(NC(=O)Nc3c(C)noc3C)cc2C(=O)N([C@H](C)CO)C[C@@H]1C	/	0	/	/	/	/	/	/
NS(=O)(=O)c1ccc(CCNc2nc3c(-c4cccc(F)c4)nnn3c3ccccc23)cc1	72*	/	27	-5	-14	5	7	-2
C=CCn1c(=O)c(C(=O)NC(C)c2ccccc2)c(O)c2ccccc21 (stereo not drawn)	84*	-9	1	3	-11	-1	3	4
C[C@H](CO)N1C[C@H](C)[C@@H](CN(C)S(=O)(=O)c2cn(C)cn2)Oc2c(NC(=O)C3CCCCC3)cccc2C1=O	/	1	/	/	/	/	/	/
Cc1ccnc(NC(=O)CCC(=O)N(CC(=O)NCc2ccc(F)cc2)c2ccc(F)cc2)c1	73*	0	-1	-3	-3	-3	6	7
